Laboratory results taken from PMC9706633 (Poultry Science, 2022).
Entries after “also recorded” stand apart in the source; their conditions may differ.

How the values were obtained:
CCK2R = details: mammals, ref Noble and Roques, 2002, Miller and Gao, 2008, cited from earlier work; for binding affinities of CCK-8S and CCK-8NS to CCK2R compared: in words
[1] = tested on: CHO cells transfected with the empty pcDNA3.1(+) vector; test: pGL3-NFAT-RE-luciferase negative control, CHO cells with empty pcDNA3.1; assay type: cell-based, Chinese hamster; details: 6 h
Procedure, shortened: (§1)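 CHO cells (DMEM, 10% FBS, penicillin/streptomycin, 37°C, 5% CO2) seeded a day ahead and co-transfected (jetPRIME) with 250 ng empty pcDNA3.1 plus 750 ng reporter: CRE (cAMP/PKA), NFAT-RE (calcium) or SRE (MAPK/ERK). After 24 h, cells were replated in 96-well plates and grown 24 h. They were then exposed to test peptide at 10−12–10−6 M in DMEM for 6 h, lysed, and read for luciferase.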

[2] = tested on: CHO cells transfected with the empty pcDNA3.1(+) vector; test: pGL4-SRE-luciferase negative control, CHO cells with empty pcDNA3.1; assay type: cell-based, Chinese hamster; details: 6 h
Procedure, shortened: as §1

cCCK2R [3] = test: pGL3-CRE-luciferase reporter assay; assay type: cell-based, chicken; details: read-out: EC50, cAMP/PKA signaling pathway, CHO cells expressing cCCK2R, peptide 10^−12 M - 10^−6 M, 6 h, triplicates (N = 3)
cCCK1R [4] = test: pGL4-SRE-luciferase reporter assay; assay type: cell-based, chicken; details: read-out: EC50, MAPK/ERK signaling pathway, CHO cells expressing cCCK1R, peptide 10^−12 M - 10^−6 M, 6 h, triplicates (N = 3)
Procedure, shortened: (§2)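 CHO cells were grown in DMEM with 10% FBS at 37°C and 5% CO2. They were transiently co-transfected with 250 ng of chicken receptor plasmid (empty pcDNA3.1 as control) and 750 ng of reporter construct using jetPRIME. After 24 h, cells were reseeded and grown a further 24 h. Test peptide was then applied in DMEM, and lysate luciferase was measured. Data are mean ± SEM.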

cCCK1R [5] = test: pGL3-CRE-luciferase reporter assay; assay type: cell-based, chicken; details: read-out: EC50, cAMP/PKA signaling pathway, CHO cells expressing cCCK1R, peptide 10^−12 M - 10^−6 M, 6 h, triplicates (N = 3)
Procedure, shortened: as §2

cCCK1R [6] = test: Western blot of ERK1/2 phosphorylation, CHO cells expressing cCCK1R; assay type: cell-based, chicken; details: 10 nM, 10 min, normalized by β-actin, N = 4
Procedure, shortened: (§3)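 CHO cells transfected with 1000 ng chicken CCK1R or CCK2R expression plasmid, grown in 24-well plates at 37 °C. At 24 h post-transfection, cells were exposed to test peptide (10 nM, 10 min), lysed, and immunoblotted with phospho-ERK1/2 (Thr202/Tyr204) and phospho-CREB (Ser133) rabbit mAbs. Densitometric bands normalized to β-actin, expressed as fold of untreated control; mean ± SEM, N = 4; t-test or ANOVA/Dunnett.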

cCCK1R [7] = test: Western blot of CREB phosphorylation, CHO cells expressing cCCK1R; assay type: cell-based, chicken; details: 10 nM, 10 min, normalized by β-actin, N = 4
Procedure, shortened: as §3

cCCK2R [8] = test: pGL4-SRE-luciferase reporter assay; assay type: cell-based, chicken; details: read-out: EC50, MAPK/ERK signaling pathway, CHO cells expressing cCCK2R, peptide 10^−12 M - 10^−6 M, 6 h, triplicates (N = 3)
Procedure, shortened: as §2

cCCK2R [9] = test: pGL3-NFAT-RE-luciferase reporter assay; assay type: cell-based, chicken; details: read-out: EC50, calcium mobilization, CHO cells expressing cCCK2R, peptide 10^−12 M - 10^−6 M, 6 h, triplicates (N = 3)
Procedure, shortened: as §2

cCCK2R [10] = test: Western blot of CREB phosphorylation, CHO cells expressing cCCK2R; assay type: cell-based, chicken; details: 10 nM, 10 min, normalized by β-actin, N = 4
Procedure, shortened: as §3

cCCK2R [11] = test: Western blot of ERK1/2 phosphorylation, CHO cells expressing cCCK2R; assay type: cell-based, chicken; details: 10 nM, 10 min, normalized by β-actin, N = 4
Procedure, shortened: as §3

[12] = tested on: CHO cells transfected with the empty pcDNA3.1(+) vector; test: pGL3-CRE-luciferase negative control, CHO cells with empty pcDNA3.1; assay type: cell-based, Chinese hamster; details: 6 h
Procedure, shortened: as §1

cCCK1R [13] = test: Overall activation of cCCK1R; design: species or system chicken; details: 3 cell-based luciferase reporter systems and western blots; CHO cells; in words
cCCK1R [14] = test: pGL3-NFAT-RE-luciferase reporter assay; assay type: cell-based, chicken; details: read-out: EC50, calcium mobilization, CHO cells expressing cCCK1R, peptide 10^−12 M - 10^−6 M, 6 h, triplicates (N = 3)
Procedure, shortened: as §2

cCCK2R [15] = test: Overall activation of cCCK2R; design: species or system chicken; details: 3 cell-based luciferase reporter systems and western blots; CHO cells; in words

Substance | binding affinities of CCK-8S and CCK-8NS to CCK2R compared (CCK2R) | binding affinity to CCK2R, fold higher than CCK-4 (CCK2R) [fold] | effect on pGL3-NFAT-RE-luciferase activity in empty-vector CHO cells ([1]; N = 3) | effect on pGL3-NFAT-RE-luciferase activity in empty-vector CHO cells ([1]; N = 3, listed as CCK-8S) | effect on pGL4-SRE-luciferase activity in empty-vector CHO cells ([2]; N = 3) | effect on pGL4-SRE-luciferase activity in empty-vector CHO cells ([2]; N = 3, listed as CCK-8S) | EC50 (cCCK2R [3]) [nM] | EC50 (cCCK1R [4]) [nM] | EC50 (cCCK1R [5]) [nM] | ERK1/2 phosphorylation (pERK1/2) (cCCK1R [6]) | CREB phosphorylation (pCREB) (cCCK1R [7]) | EC50 (cCCK2R [8]) [nM] | EC50 (cCCK2R [9]) [nM] | CREB phosphorylation (pCREB) (cCCK2R [10]) | ERK1/2 phosphorylation (pERK1/2) (cCCK2R [11]) | effect on pGL3-CRE-luciferase activity in empty-vector CHO cells ([12]; N = 3) | effect on pGL3-CRE-luciferase activity in empty-vector CHO cells ([12]; N = 3, listed as CCK-8S) | activation of cCCK1R, overall (cCCK1R [13]) | EC50 (cCCK1R [14]) [nM] | activation of cCCK2R, overall (cCCK2R [15])
CCK-8NS: non-sulfated octapeptide of CCK | similar | 10 |  |  |  |  |  |  |  |  |  |  |  |  |  |  |  |  |  | 
DYMGWMDF [cCCK-8S, (Tyr (SO3H)^27) Cholecystokinin fragment 26-33 amide] | similar |  | no effect | no response | no effect | no response | 29.6 ± 7.68 | 0.32 ± 0.26 | 5.76 ± 1.55 | strongly enhance ERK1/2 phosphorylation | potently enhance CREB phosphorylation | 1.16 ± 0.61 | 1.93 ± 0.7 | potently enhance CREB phosphorylation | strongly enhance ERK1/2 phosphorylation | no effect | no response | potently activated; also recorded: can potently activate cCCK1R; also recorded: activated preferentially | 5.41 ± 1.15 | can potently activate cCCK2R
